The record followed here is ChEMBL document CHEMBL1687824, “Overexpression of patA and patB, which encode ABC transporters, is associated with fluoroquinolone resistance in clinical isolates of Streptococcus pneumoniae” (2011).

The MIC is the lowest concentration that inhibits growth of the organism.

Assay [1] has as its system Streptococcus pneumoniae. Description: Antibacterial activity against fluoroquinolone, dye-resistant Streptococcus pneumoniae M296 overexpressing patA, patB by standardized agar doubling dilution method in presence of 20 ug/ml reserpine efflux pump inhibitor. It is filed as functional. The method in brief: (§1)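 MIC by agar doubling dilution following BSAC guidelines. Strains grown in brain heart infusion broth 24 h at 37°C in 5% CO2. Where an efflux pump inhibitor applies, MIC redetermined with reserpine at 20 μg/ml or sodium orthovanadate at 50 μM. Synergy taken as a fall in MIC of ≥2 dilutions with inhibitor present. Dye resistance defined relative to R6 (both dyes ≥2 dilutions higher).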

In assay [2] the test system is Streptococcus pneumoniae. Description: Antibacterial activity against dye-resistant Streptococcus pneumoniae M55 DR overexpressing patA, patB by standardized agar doubling dilution method in presence of 20 ug/ml reserpine efflux pump inhibitor. It is filed as functional. The method in brief: as §1
Assay [3] relates to Streptococcus pneumoniae. Description: Antibacterial activity against dye-resistant Streptococcus pneumoniae M46 DR overexpressing patA, patB by standardized agar doubling dilution method in presence of 20 ug/ml reserpine efflux pump inhibitor. It is filed as functional. The method in brief:
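MICs were determined by BSAC agar doubling dilution in the presence of reserpine at 20 μg/ml. Strains were grown in BHI broth for 24 h at 37°C in 5% CO2, with R6 as control. Synergy was defined as an MIC drop of ≥2 dilutions with the inhibitor.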

For assay [4], the system named is Streptococcus pneumoniae. Description: Antibacterial activity against wild-type Streptococcus pneumoniae R6 by standardized agar doubling dilution method.

On to `CC[n+]1c(-c2ccccc2)c2cc(N)ccc2c2ccc(N)cc21.[Br-]` [HOMIDIUM BROMIDE], for which the MIC came to 0.5 µg/mL with Streptococcus pneumoniae [1], 0.5 µg/mL in the assay with Streptococcus pneumoniae [2], 0.5 µg/mL in the assay with Streptococcus pneumoniae [3] and 1 µg/mL against Streptococcus pneumoniae [4].
